In ChEMBL document CHEMBL1159121, “Synthesis, in vitro structure-activity relationship, and in vivo studies of 2-arylthiazolidine-4-carboxylic acid amides as anticancer agents” (Bioorg Med Chem, 2010):

How the values were obtained:
[1] = Antiproliferative activity against mouse B16-F1 cells after 48 hrs by SRB assay; assay type: functional, cell-based; conditions: B16-F1, 48 h
Outline: (§1)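 Melanoma lines and control fibroblasts grown at 37 °C, 5% CO2, then exposed to a wide concentration range for 48 h in round-bottom 96-well plates. Fixed with 10% TCA, stained with SRB, protein read at 560 nm. IC50 (50% growth inhibition versus untreated) obtained by nonlinear regression.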

[2] = tested on: A-375; assay: Antiproliferative activity against human A375 cells after 48 hrs by SRB assay; assay type: functional, cell-based; conditions: A-375, 48 h; outline: as §1
[3] = Antiproliferative activity against human WM164 cells after 48 hrs by SRB assay; assay type: functional, cell-based; conditions: WM164, 48 h; outline: as §1
[4] = Cytotoxicity against human fibroblasts after 48 hrs by SRB assay; assay type: cell-based; conditions: Fibroblast; outline: as §1
[5] = Selectivity ratio of IC50 for human fibroblasts to IC50 for human melanoma cells; assay type: ADME; conditions: human fibroblasts and human melanoma cells, read-out: Ratio IC50
[6] = tested on: DU-145; assay: Antiproliferative activity against human DU145 cells after 96 hrs by SRB assay; assay type: functional, cell-based; conditions: DU-145, 96 h
Outline: (§2)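 Prostate lines in RPMI1640/10% FBS; RH7777 in DMEM/10% FBS. Cells TCA-fixed, stained with 0.4% SRB, absorbance read at 540 nm. IC50 from nonlinear regression of % survival against concentration.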

[7] = tested on: PC-3; assay: Antiproliferative activity against human PC3 cells after 96 hrs by SRB assay; assay type: functional, cell-based; conditions: PC-3, 96 h
[8] = tested on: RH7777; assay: Cytotoxicity against rat RH7777 cells after 96 hrs by SRB assay; assay type: cell-based; conditions: RH7777, 96 h; outline: as §2
[9] = tested on: RH7777; assay: Selectivity ratio of IC50 for rat RH7777 cells to IC50 for human prostate cancer cells
Outline: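 Ratio of RH7777 IC50 to the mean IC50 over four prostate lines (DU 145, PC-3, LNCaP, PPC-1). Prostate lines grown in RPMI1640/10% FBS and RH7777 in DMEM/10% FBS. Read by SRB (0.4%) at 540 nm; IC50 by nonlinear regression.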

[10] = tested on: LNCaP; assay: Antiproliferative activity against human LNCAP cells after 96 hrs by SRB assay; assay type: functional, cell-based; outline: as §2
[11] = tested on: PPC-1; assay: Antiproliferative activity against human PPC1 cells after 96 hrs by SRB assay; assay type: functional, cell-based; conditions: PPC-1, 96 h; outline: as §2

SMILES | IC50 [1] | IC50 [2] | IC50 [3] | IC50 [4] | selectivity ratio [5] | IC50 [6] | IC50 [7] | IC50 [8] | Ratio IC50 [9] | IC50 [10] | IC50 [11]
CCCCCCCCCCCCCCCCCCNC(=O)[C@@H]1CSC(c2cc(OC)c(OC)c(OC)c2)N1 (mixture of isomers) | 5.9 µM | 4.6 µM | 3 µM | 4.7 µM | 1 | 4.1 µM | 4.9 µM | 14 µM | 4.8 | 1.6 µM | 1 µM
CC(=O)Nc1ccc(C2N[C@H](C(=O)Nc3ccc(-c4ccccc4)cc3)CS2)cc1 (mixture of isomers) | 5.7 µM | 6.2 µM | 4.1 µM | 33.4 µM | 6.3 | 5 µM | 7.6 µM | 9.5 µM | 2 | 3.5 µM | 2.9 µM
CCCCCCCCCCCCCCCCNC(=O)[C@@H]1CSC(c2ccc(N(C)C)cc2)N1 (mixture of isomers) | 6.7 µM | 1.8 µM | 1.5 µM | 21 µM | 6.3 | 3.2 µM | 6 µM | 10 µM | 3.6 | 1.4 µM | 0.4 µM
CCCCCCCCCCCCCCCCCCNC(=O)[C@@H]1CSC(c2ccc(OC)c(OC)c2)N1 (mixture of isomers) | 14.3 µM | 6.9 µM | 2.7 µM | 20.3 µM | 2.5 | 5.5 µM | 4.1 µM | 11.8 µM | 3.7 | 2.4 µM | 0.9 µM
CCCCCCCCC/C=C\CCCCCCCNC(=O)[C@@H]1CSC(c2ccc(OC)c(OC)c2)N1 (mixture of isomers) | 3.3 µM | 1.6 µM | 1.2 µM | 18.3 µM | 9 | 2 µM | 2.6 µM | 10 µM | 6.2 | 1.3 µM | 0.6 µM
CCCCCCCCC/C=C/CCCCCCCNC(=O)[C@@H]1CSC(c2ccc(OC)c(OC)c2)N1 (mixture of isomers) | 3.2 µM | 1.4 µM | 1.1 µM | 16.3 µM | 8.6 | 1.5 µM | 2 µM | 9.4 µM | 8.2 | 0.8 µM | 0.3 µM
CCCCCCCCCCCCCCCCNC(=O)[C@@H]1CSC(c2ccccc2NC(C)=O)N1 (mixture of isomers) | 8 µM | 9.3 µM | 3.9 µM | 27.8 µM | 3.9 | 4.6 µM | 2.7 µM | 13.2 µM | 4.4 | 3.3 µM | 1.5 µM
CCCCCCCCCCCCCCCCNC(=O)[C@@H]1CSC(c2cccc(NC(C)=O)c2)N1 (mixture of isomers) | 2.2 µM | 1.5 µM | 1.1 µM | 6.3 µM | 3.9 | 2.3 µM | 1.6 µM | 4.9 µM | 3.4 | 1.4 µM | 0.5 µM
CCCCCCCCC/C=C/CCCCCCCNC(=O)[C@@H]1CSC(c2cc(OC)c(OC)c(OC)c2)N1 (mixture of isomers) | 3.2 µM | 1.8 µM | 1.1 µM | 4 µM | 2 | 0.9 µM | 1.2 µM | 6.8 µM | 9.1 | 0.6 µM | 0.3 µM
CCCCCCCCCCCCCCCCNC(=O)[C@@H]1CSC(c2ccccc2OC)N1 (mixture of isomers) | 4.3 µM | 3 µM | 2.4 µM | 7.2 µM | 2.2 | 6.5 µM | 7.4 µM | 17.2 µM | 3.6 | 3.6 µM | 1.7 µM
CCCCCCCCCCCCCCCCNC(=O)[C@@H]1CSC(c2cccc(OC)c2)N1 (mixture of isomers) | 3 µM | 1.8 µM | 1.2 µM | 2.5 µM | 1.3 | 1.1 µM | 1 µM | 3.6 µM | 5.1 | 0.5 µM | 0.2 µM
CC(=O)Nc1ccc(C2N[C@H](C(=O)Nc3ccc4cc5ccccc5cc4c3)CS2)cc1 (mixture of isomers) | 5.6 µM | 3.1 µM | 1.4 µM | 13.5 µM | 4 | 0.9 µM | 0.8 µM | 2.6 µM | 2.5 | 1.7 µM | 0.7 µM
CCCCCCCCC/C=C\CCCCCCCNC(=O)[C@@H]1CSC(c2ccccc2)N1 (mixture of isomers) | 6 µM | 4.9 µM | 2.4 µM | 11.6 µM | 2.6 | 1.8 µM | 2.4 µM | 8.3 µM | 4.9 | 1.6 µM | 1 µM
CCCCCCCCCCCCCCCCNC[C@@H]1CSC(c2ccccc2)N1 (mixture of isomers) | 4.7 µM | 13 µM | 4.9 µM | 60 µM | 8 | 3.1 µM | 3.4 µM | 6.2 µM | 1.9 | 3.9 µM | 2.5 µM
CCCCCCCCC/C=C\CCCCCCCNC(=O)[C@@H]1CSC(c2cc(OC)c(OC)c(OC)c2)N1 (mixture of isomers) | 4.7 µM | 2.4 µM | 1.3 µM | 4.8 µM | 1.7 | 1.2 µM | 1.5 µM | 8.4 µM | 8.6 | 0.7 µM | 0.5 µM
CCCCCCCCCCCCCCCCNC[C@@H]1CSC(c2ccc(NC(C)=O)cc2)N1 (mixture of isomers) | 11.9 µM | 14.4 µM | 3.2 µM | 84.5 µM | 8.6 | 4.7 µM | 4.5 µM | 7.9 µM | 1.9 | 4.7 µM | 2.4 µM
